Experimental data from different studies.
Each line is one published result; the experiments were not run side by side.
Target: Myosin light chain kinase (MYLK3, Homo sapiens, UniProt Q32MK0)
One construct used (Q32MK0 1-819): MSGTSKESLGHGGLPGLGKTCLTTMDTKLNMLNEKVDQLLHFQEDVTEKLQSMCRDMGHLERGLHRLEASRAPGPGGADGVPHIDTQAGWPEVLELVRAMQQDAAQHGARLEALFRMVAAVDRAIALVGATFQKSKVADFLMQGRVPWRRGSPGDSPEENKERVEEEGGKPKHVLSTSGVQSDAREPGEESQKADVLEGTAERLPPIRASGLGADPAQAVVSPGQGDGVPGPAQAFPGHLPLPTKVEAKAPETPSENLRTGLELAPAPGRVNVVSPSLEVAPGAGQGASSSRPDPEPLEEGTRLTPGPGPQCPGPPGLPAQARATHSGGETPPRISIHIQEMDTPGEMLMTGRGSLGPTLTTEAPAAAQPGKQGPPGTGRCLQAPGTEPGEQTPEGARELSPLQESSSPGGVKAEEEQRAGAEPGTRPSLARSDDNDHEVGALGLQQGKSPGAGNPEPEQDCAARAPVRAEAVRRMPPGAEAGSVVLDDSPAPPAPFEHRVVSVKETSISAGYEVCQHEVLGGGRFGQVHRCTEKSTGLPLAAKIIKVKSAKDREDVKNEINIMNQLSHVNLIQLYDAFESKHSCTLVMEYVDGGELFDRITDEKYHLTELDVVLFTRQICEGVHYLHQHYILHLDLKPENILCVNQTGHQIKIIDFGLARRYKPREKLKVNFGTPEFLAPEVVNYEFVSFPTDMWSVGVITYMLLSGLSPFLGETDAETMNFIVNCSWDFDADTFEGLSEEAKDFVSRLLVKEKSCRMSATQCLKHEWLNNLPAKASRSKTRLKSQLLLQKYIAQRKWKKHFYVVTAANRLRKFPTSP

Structure (SMILES)	assay	setting	remaining binding [%]
CN(c1nccc(-c2cnn3ncccc23)n1)C1CC1	binding	1 µM	100
N#CC1(c2ccccn2)CCN(Cc2cc(C(=O)N3CCCC3)c(=O)n3ccccc23)CC1	cell-free assay, competition with immobilised ligand	1 µM	76
CCN1CCN(Cc2ccc(C(=O)Nc3ccc(C)c(Oc4ccc5c(c4)CC(=O)N5)c3)cc2C(F)(F)F)CC1	binding, competition with immobilised ligand	1 µM	100
CN(C)c1nccc(-c2cnc3ncccn23)n1	binding	1 µM	100
COc1ncc2cc3ccccc3nc2c1C#N	cell-free assay, competition with immobilised ligand	5 µM	96
N[C@@H]1CCN(c2nccc(-c3cnn4ncccc34)n2)C1	binding	1 µM	100
O=C(NCCCN1CCOCC1)c1ccc(Nc2ncc(Cl)c(-c3ccc(Cl)s3)n2)cc1	binding, competition with immobilised ligand	1 µM	7.9
COc1cnc(Nc2cccc(S(N)(=O)=O)c2)nc1N1CCN(c2ccccc2)C(=O)C1	binding, competition with immobilised ligand	1 µM	97
C[C@H](c1ccc(F)cc1)N(Cc1cccc(C(=O)O)c1)C(=O)c1cnc2ccccc2c1	cell-free assay, competition with immobilised ligand	1 µM	100
c1cnn2ncc(-c3ccnc(N4CCC45COC5)n3)c2c1	binding	1 µM	100
O=C(NCC1CCOCC1)c1n[nH]cc1NC(=O)c1c(F)cccc1F	binding, competition with immobilised ligand	1 µM	100
O=C(NCCCN1CCOCC1)c1ccc(Nc2nccc(-c3cc4ccccc4s3)n2)cc1	binding, competition with immobilised ligand	1 µM	3.6
NS(=O)(=O)c1cc(NC(=O)Cc2ccccc2)ccc1Oc1cccc(Cl)c1	cell-free assay, competition with immobilised ligand	1 µM	89
C=CC(=O)N1CCC(C(=O)NCC(=O)N2CCN(c3nc(-c4cnc(N)nc4C(F)F)nc(N4CCOCC4)n3)CC2)CC1	binding, competition with immobilised ligand	1 µM	92
O=C(Nc1cccnn1)N1CCC(=Cc2cccc(Oc3ccc(C(F)(F)F)cn3)c2)CC1	cell-free assay, competition with immobilised ligand	1 µM	100
C[C@@H]1CCN(c2nccc(-c3cnn4ncccc34)n2)C1	binding	1 µM	91
CS(=O)(=O)N1CCCC(NC(=O)[C@H](CCC2CCCCC2)NC(=O)c2ccc(CNC(=O)c3cnc4ccccn34)cc2)C1 (some centres unmarked)	cell-free assay, competition with immobilised ligand	0.1 µM	88
O=C(c1ccc(Nc2ncc(Cl)c(-c3cc4ccccc4s3)n2)cc1)N1CCC(N2CCCC2)CC1	binding, competition with immobilised ligand	1 µM	2
CN(CCCC(F)(F)F)c1nccc(-c2cnn3ncccc23)n1	binding	1 µM	100
Cn1nc(C(=O)NCc2ccc(C(=O)O)cc2)cc1-c1ccc2[nH]ccc2c1	cell-free assay, competition with immobilised ligand	0.1 µM	100
